# Assay results: ChEMBL document CHEMBL1145514, “Single-dose oral amoxicillin or linezolid for prophylaxis of experimental endocarditis due to vancomycin-susceptible and vancomycin-resistant Enterococcus faecalis” (Antimicrob Agents Chemother, 2007)
# Active and inactive are the calls of the source. The calls are words filed in the database; no cut-off is given here.
# Assays:
# Enterococcus faecalis [1] = assay: Antibacterial activity against vancomycin-susceptible Enterococcus faecalis 1209 challenged with 10 times ID90 bacterial size inoculum in Wistar rat assessed as infection at single administration of 2 to 3 g, po
# Enterococcus faecalis [2] = assay: Antibacterial activity against vancomycin-susceptible Enterococcus faecalis JH2-2 challenged with ID90 bacterial size inoculum in Wistar rat assessed as infection at single administration of 2 to 3 g, po; assay type: functional, organism-based
# Summary of the method: (§1)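 Female Wistar rats (180–200 g) with catheter-induced sterile aortic vegetations. 24 h after catheterization, drug is delivered i.v. by pump at changing flow rates to mimic human serum kinetics of a single 2–3 g oral dose. Rats are challenged i.v. with the ID90 at peak serum concentration. Vegetations are cultured 72 h after prophylaxis ends; sterile = no growth (detection ≥2 log10 CFU/g).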
# Enterococcus faecalis [3] = assay: Antibacterial activity against vancomycin-resistant Enterococcus faecalis UCN41 challenged with ID90 bacterial size inoculum in Wistar rat assessed as infection at single administration of 2 to 3 g, po; assay type: functional, organism-based
# Summary of the method: (§2)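 Female Wistar rats (180 to 200 g) with catheter-induced sterile aortic vegetations; 24 h after catheterization, groups of 10 received prophylaxis by pump at changing flow rates mimicking human serum kinetics; controls got i.v. saline. I.v. challenge at peak serum drug level with ID90 or 10 times ID90. Vegetations cultured 72 h after prophylaxis ended; sterile if no growth, detection limit ≥2 log10 CFU/g.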
# [4] = Cmax in Enterococcus faecalis infected Wistar rat at single administration of 2 to 3 g, po; assay type: ADME, organism-based; conditions: in vivo
# Summary of the method: (§3)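 Catheterized female Wistar rats received pump-controlled i.v. infusion at changing flow rates simulating human serum kinetics of the oral regimen. Serum drug levels were measured by agar diffusion bioassay in groups of 3–5 animals. Indicator organisms were B. subtilis ATCC 6633 for amoxicillin (detection limit 0.39 mg/liter) and S. aureus ATCC 29213 for linezolid (detection limit 3.12 mg/liter). Values are means ± SD.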
# Enterococcus faecalis [5] = assay: Antibacterial activity against vancomycin-susceptible Enterococcus faecalis 1209 after 24 hrs by broth macrodilution method; assay type: functional
# Enterococcus faecalis [6] = assay: Antibacterial activity against vancomycin-susceptible Enterococcus faecalis JH2-2 after 24 hrs by broth macrodilution method; assay type: functional
# [7] = Tmax in Enterococcus faecalis infected Wistar rat at single administration of 2 to 3 g, po; assay type: ADME, organism-based; conditions: in vivo
# Summary of the method: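 Female Wistar rats (180-200 g) with catheter-induced sterile aortic vegetations; 24 h after catheterization, drug delivered by pump at changing flow rates to mimic human serum kinetics of a single 2-3 g oral dose. Serum levels in groups of 3-5 rats by agar diffusion bioassay (Bacillus subtilis ATCC 6633 indicator; detection limit 0.39 mg/liter); means ± SD.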
# Enterococcus faecalis [8] = assay: Antibacterial activity against vancomycin-susceptible Enterococcus faecalis 309 challenged with 10 times ID90 bacterial size inoculum in Wistar rat assessed as infection at single administration of 2 to 3 g, po
# Enterococcus faecalis [9] = assay: Antibacterial activity against vancomycin-susceptible Enterococcus faecalis 309 challenged with ID90 bacterial size inoculum in Wistar rat assessed as infection at single administration of 2 to 3 g, po; assay type: functional, organism-based
# Summary of the method: as §1
# Enterococcus faecalis [10] = assay: Antibacterial activity against vancomycin-susceptible Enterococcus faecalis 309 after 24 hrs by broth macrodilution method; assay type: functional
# Enterococcus faecalis [11] = assay: Antibacterial activity against vancomycin-resistant Enterococcus faecalis UCN41 after 24 hrs by broth macrodilution method; assay type: functional
# Enterococcus faecalis [12] = assay: Antibacterial activity against vancomycin-resistant Enterococcus faecalis UCN41 challenged with 10 times ID90 bacterial size inoculum in Wistar rat assessed as infection at single administration of 600 mg, po; assay type: functional, organism-based
# Summary of the method: as §2
# Rattus norvegicus [13] = assay: T>MIC in Enterococcus faecalis infected Wistar rat at single administration of 2 to 3 g, po; assay type: ADME, organism-based; conditions: in vivo
# Summary of the method: as §3
# Enterococcus faecalis [14] = assay: Antibacterial activity against vancomycin-susceptible Enterococcus faecalis JH2-2 challenged with ID90 bacterial size inoculum in Wistar rat assessed as infection at single administration 1 g, iv; assay type: functional, organism-based
# Summary of the method: as §2
# Enterococcus faecalis [15] = assay: Antibacterial activity against vancomycin-resistant Enterococcus faecalis UCN41 challenged with ID90 bacterial size inoculum in Wistar rat assessed as infection at single administration of 1 g, iv; assay type: functional, organism-based
# Summary of the method: as §2
# [16] = Cmax in Enterococcus faecalis infected Wistar rat at single administration of 1 g, iv; assay type: ADME, organism-based; design: dose 1 g, route intravenous; conditions: in vivo
# Summary of the method: (§4)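 Serum drug levels in rats receiving human-kinetics simulation by pump, measured in groups of three to five animals by agar diffusion bioassay with Bacillus subtilis ATCC 6633 as indicator; detection limit 1.76 mg/liter; linear standard curves. Values as means ± SD.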
# Rattus norvegicus [17] = assay: T>MIC in Enterococcus faecalis infected Wistar rat at single administration of 1 g, iv; assay type: ADME, organism-based; conditions: in vivo
# Summary of the method: as §4
# [18] = Tmax in Enterococcus faecalis infected Wistar rat at single administration of 1 g, iv; assay type: ADME, organism-based; conditions: in vivo
# Summary of the method: as §4
# [19] = Tmax in Enterococcus faecalis infected Wistar rat at 600 mg, po four consecutive administration every 12 hrs; assay type: ADME, organism-based; conditions: in vivo
# Summary of the method: (§5)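 Female Wistar rats (180–200 g) with sterile aortic vegetations from a carotid catheter received drug 24 h later by pump at changing flow rates, mimicking human serum kinetics of 600 mg oral doses every 12 h. Serum levels were measured in groups of three to five rats by agar diffusion bioassay (S. aureus ATCC 29213 indicator; detection limit 3.12 mg/liter).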
# [20] = Cmax in Enterococcus faecalis infected Wistar rat at 600 mg, po two consecutive administration every 12 hrs; assay type: ADME, organism-based; design: dose 600 mg, route oral; conditions: in vivo
# Summary of the method: as §3
# [21] = Tmax in Enterococcus faecalis infected Wistar rat at 600 mg, po two consecutive administration every 12 hrs; assay type: ADME, organism-based; conditions: in vivo
# Summary of the method: as §5
# Rattus norvegicus [22] = assay: T>MIC in Enterococcus faecalis infected Wistar rat at 600 mg, po two consecutive administration every 12 hrs; assay type: ADME, organism-based; conditions: in vivo
# Summary of the method: as §3
# [23] = Tmax in Enterococcus faecalis infected Wistar rat at single administration of 600 mg, po; assay type: ADME, organism-based; conditions: in vivo
# Summary of the method: as §5
# [24] = Cmax in Enterococcus faecalis infected Wistar rat at 600 mg, po four consecutive administration every 12 hrs; assay type: ADME, organism-based; design: dose 600 mg, route oral; conditions: in vivo
# Summary of the method: as §3
# Rattus norvegicus [25] = assay: T>MIC in Enterococcus faecalis infected Wistar rat at single administration of 600 mg, po; assay type: ADME, organism-based; conditions: in vivo
# Summary of the method: as §3
# [26] = Cmax in Enterococcus faecalis infected Wistar rat at single administration of 600 mg, po; assay type: ADME, organism-based; design: dose 600 mg, route oral; conditions: in vivo
# Summary of the method: as §3
# Rattus norvegicus [27] = assay: T>MIC in Enterococcus faecalis infected Wistar rat at 600 mg, po four consecutive administration every 12 hrs; assay type: ADME, organism-based; conditions: in vivo
# Summary of the method: as §3
# [28] = Enterococcus faecalis, 1209, 24 h
# [29] = Enterococcus faecalis, 309, 24 h
compound,measurement,setting,value
CC1(C)S[C@@H]2[C@H](NC(=O)[C@H](N)c3ccc(O)cc3)C(=O)N2[C@H]1C(=O)O [AMOXICILLIN],Activity,Enterococcus faecalis [1],Active
same,Activity,Enterococcus faecalis [2],Active
same,Activity,Enterococcus faecalis [3],Active
same,Cmax,[4],29400 ng/mL
same,MIC,Enterococcus faecalis [5]; [28],1 µg/mL
same,MIC,"Enterococcus faecalis [6]; JH2-2, 24 h",0.25 µg/mL
same,Tmax,[7],2 h
same,Activity,Enterococcus faecalis [8],Active
same,Activity,Enterococcus faecalis [9],Active
same,MIC,Enterococcus faecalis [10]; [29],0.5 µg/mL
same,MIC,"Enterococcus faecalis [11]; UCN41, 24 h",0.25 µg/mL
same,Activity,Enterococcus faecalis [12],Active
same,T>MIC,Rattus norvegicus [13],12 h
CN[C@H](CC(C)C)C(=O)N[C@H]1C(=O)N[C@@H](CC(N)=O)C(=O)N[C@H]2C(=O)N[C@H]3C(=O)N[C@H](C(=O)N[C@H](C(=O)O)c4cc(O)cc(O)c4-c4cc3ccc4O)[C@H](O)c3ccc(c(Cl)c3)Oc3cc2cc(c3O[C@@H]2O[C@H](CO)[C@@H](O)[C@H](O)[C@H]2O[C@H]2C[C@](C)(N)[C@H](O)[C@H](C)O2)Oc2ccc(cc2Cl)[C@H]1O [VANCOMYCIN],Activity,Enterococcus faecalis [14],Active
same,Activity,Enterococcus faecalis [15],inactive
same,MIC,Enterococcus faecalis [5]; [28],4 µg/mL
same,MIC,"Enterococcus faecalis [6]; JH2-2, 24 h",1 µg/mL
same,Cmax,[16],37800 ng/mL
same,T>MIC,Rattus norvegicus [17],12 h
same,Tmax,[18],0.5 h
same,MIC,Enterococcus faecalis [10]; [29],4 µg/mL
same,MIC,"Enterococcus faecalis [11]; UCN41, 24 h",> 256 µg/mL
CC(=O)NC[C@H]1CN(c2ccc(N3CCOCC3)c(F)c2)C(=O)O1 [LINEZOLID],Tmax,[19],1 h
same,Cmax,[20],18600 ng/mL
same,Tmax,[21],1 h
same,T>MIC,Rattus norvegicus [22],24 h
same,Tmax,[23],1 h
same,Cmax,[24],19300 ng/mL
same,T>MIC,Rattus norvegicus [25],12 h
same,Cmax,[26],17500 ng/mL
same,T>MIC,Rattus norvegicus [27],48 h
same,Activity,Enterococcus faecalis [12],inactive
GENTAMICIN,MIC,Enterococcus faecalis [5],16 µg/mL
same,MIC,Enterococcus faecalis [6],2 µg/mL
same,MIC,Enterococcus faecalis [10],64 µg/mL
same,MIC,Enterococcus faecalis [11],1 µg/mL
